Data: ChEMBL document CHEMBL1127823, “The effect of fluorine substitution on the metabolism and antimalarial activity of amodiaquine” (J Med Chem, 1994)

How the values were obtained:
[1] = pKa value of compound was evaluated; assay type: physicochemical
[2] = test system: Plasmodium falciparum; assay: Antimalarial activity against Plasmodium falciparum K1; assay type: functional, organism-based
In short: (§1)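 P. falciparum (Thai isolates; K1 uncloned, T9-96 cloned) kept in continuous culture in human erythrocytes, RPMI 1640 with 25 mM HEPES, 32 mM NaHCO3, 10% human serum, gassed 3% O2/4% CO2/93% N2. 48-h assay at 1% initial parasitaemia, 5% haematocrit; drugs from ethanol stocks (final <1% ethanol).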

[3] = test system: Plasmodium falciparum; assay: Antimalarial activity against Plasmodium falciparum T9-96; assay type: functional, organism-based; in short: as §1

pKa [1]	IC50 [2]	IC50 [3]	Compound
4.39	59 nM	40 nM	CCN(CC)Cc1cc(Nc2ccnc3cc(Cl)ccc23)ccc1F
3.96	42 nM	37 nM	CCN(CC)Cc1cc(Nc2ccnc3cc(Cl)ccc23)cc(F)c1O
3.42	56 nM	40 nM	CCN(CC)Cc1cc(Nc2ccnc3cc(Cl)ccc23)c(F)c(F)c1O
2.59	41 nM	34 nM	CCN(CC)Cc1c(O)cc(F)c(Nc2ccnc3cc(Cl)ccc23)c1F
2.17	500 nM	291 nM	CCN(CC)Cc1c(O)c(F)c(F)c(Nc2ccnc3cc(Cl)ccc23)c1F

Compound	pKa [1]	IC50 [2]	IC50 [3]
CCN(CC)Cc1cc(Nc2ccnc3cc(Cl)ccc23)ccc1O	4.95	24 nM	20 nM
